Measured values: ChEMBL document CHEMBL1126205, “Novel spirosuccinimides with incorporated isoindolone and benzisothiazole 1,1-dioxide moieties as aldose reductase inhibitors and antihyperglycemic agents” (1992)
Calls of active or inactive are those of the source. The rule behind the calls is not given here.

Assays:
[1] = molecular target: Aldo-keto reductase family 1 member B1 (Bos taurus) (UniProt P16116); test: In vitro aldose reductase inhibitory activity measured by NADPH-dependent inhibition of glyceraldehyde reduction in a partially purified bovine lens preparation at 10E-7 M
Method in brief: (§1)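 Aldose reductase partially purified from bovine lens. Inhibition of NADPH-dependent glyceraldehyde reduction is measured at the single stated concentration and reported as percent inhibition, the mean of two determinations.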

[2] = system: Rattus norvegicus; test: In vivo galactitol inhibitory activity measured by its ability to inhibit galactitol accumulation in sciatic nerve at 3 mg/Kg/day; NS=Not significant; type: functional, organism-based
Method in brief: (§2)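 Rats (n = 6) fed 20% galactose for 4 days, with compound given in the diet at the stated daily dose. Galactitol accumulation was measured in lens, sciatic nerve and diaphragm, and % inhibition was taken versus the nontreated group. Means are from three to eight drug-treated tissue samples. Dunnett's multiple comparison test was applied, with p > 0.05 reported as not significant.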

[3] = system: Mus musculus; test: Antihyperglycemic activity measured as percent decrease in mice plasma glucose at 100 mg/Kg/day; type: functional
Method in brief: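 Male db/db (C57BL/KsJ) mice, 4–6 per group, dosed at 100 mg/kg per day. Plasma glucose of the drug-treated group is expressed as percent decrease relative to a vehicle-treated control group. Values are mean ± SE, with p < 0.05 marked.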

[4] = molecular target: Aldo-keto reductase family 1 member B1 (Bos taurus) (UniProt P16116); test: In vitro aldose reductase inhibitory activity measured by NADPH-dependent inhibition of glyceraldehyde reduction in a partially purified bovine lens preparation at 10E-6 M; method in brief: as §1
[5] = system: Rattus norvegicus; test: In vivo galactitol inhibitory activity measured by its ability to inhibit galactitol accumulation in lens at 3 mg/Kg/day; NS=Not significant; type: functional, organism-based; details: Lens of camera-type eye
Method in brief: (§3)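 Rats (n = 6) fed 20% galactose for 4 days, with compound given in the diet at the stated mg/kg per day. Galactitol accumulation in lens, sciatic nerve or diaphragm is scored as percent inhibition versus the non-treated group, as means of 3–8 drug-treated tissue samples. Dunnett's multiple comparison test applies; NS means p > 0.05.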

[6] = system: Rattus norvegicus; test: In vivo galactitol inhibitory activity measured by its ability to inhibit galactitol accumulation in diaphragm at 3 mg/Kg/day; NS=Not significant; type: functional, organism-based; method in brief: as §3
[7] = system: Rattus norvegicus; test: In vivo galactitol activity by measuring its ability to inhibit galactitol accumulation in diaphragm at 6 mg/Kg/day; type: functional; method in brief: as §3
[8] = system: Rattus norvegicus; test: In vivo galactitol inhibitory activity measured by its ability to inhibit galactitol accumulation in lens at 6 mg/Kg/day; NS=Not significant (% Inhibition); type: functional, organism-based; details: Lens of camera-type eye; method in brief: as §3
[9] = system: Rattus norvegicus; test: In vivo galactitol activity by measuring its ability to inhibit galactitol accumulation in sciatic nerve at 6 mg/Kg/day; NS=Not significant (% Inhibition); type: functional, organism-based; method in brief: as §3
[10] = system: Rattus norvegicus; test: In vivo galactitol inhibitory activity measured by its ability to inhibit galactitol accumulation in lens at 4 mg/Kg/day; NS=Not significant (% Inhibition); type: functional, organism-based; details: Lens of camera-type eye; method in brief: as §3
[11] = system: Rattus norvegicus; test: In vivo galactitol inhibitory activity measured by its ability to inhibit galactitol accumulation in sciatic nerve at 4 mg/Kg/day; NS=Not significant (% Inhibition); type: functional, organism-based; method in brief: as §2
[12] = system: Rattus norvegicus; test: In vivo galactitol inhibitory activity measured by its ability to inhibit galactitol accumulation in diaphragm at 4 mg/Kg/day; NS=Not significant (% Inhibition); type: functional, organism-based; method in brief: as §3
[13] = system: Mus musculus; test: Antihyperglycemic activity was determined by measuring percent decrease in plasma glucose at 5 mg/kg/day; type: functional
[14] = system: Mus musculus; test: Antihyperglycemic activity was determined by measuring percent decrease in plasma glucose at 1 mg/kg/day; type: functional
[15] = system: Rattus norvegicus; test: In vivo galactitol inhibitory activity measured by its ability to inhibit galactitol accumulation in sciatic nerve at 109 mg/Kg/day; NS=Not significant (% Inhibition); type: functional, organism-based; method in brief: as §2
[16] = system: Rattus norvegicus; test: In vivo galactitol inhibitory activity measured by its ability to inhibit galactitol accumulation in diaphragm at 109 mg/Kg/day; type: functional; method in brief: as §3
[17] = system: Rattus norvegicus; test: In vivo galactitol inhibitory activity measured by its ability to inhibit galactitol accumulation in lens at 109 mg/Kg/day; NS=Not significant (% Inhibition); type: functional, organism-based; details: Lens of camera-type eye; method in brief: as §3
[18] = system: Rattus norvegicus; test: In vivo galactitol inhibitory activity measured by its ability to inhibit galactitol accumulation in lens at 6 mg/Kg/day; type: functional, Lens of camera-type eye; details: Rattus norvegicus, Lens of camera-type eye; method in brief: as §3
[19] = system: Rattus norvegicus; test: In vivo galactitol inhibitory activity measured by its ability to inhibit galactitol accumulation in diaphragm at 10 mg/Kg/day; type: functional; method in brief: as §3
[20] = system: Rattus norvegicus; test: In vivo galactitol inhibitory activity measured by its ability to inhibit galactitol accumulation in sciatic nerve at 6 mg/Kg/day; NS=Not significant (% Inhibition); type: functional, organism-based; method in brief: as §2
[21] = system: Rattus norvegicus; test: In vivo galactitol inhibitory activity measured by its ability to inhibit galactitol accumulation in diaphragm at 3 mg/Kg/day; type: functional; method in brief: as §3
[22] = system: Rattus norvegicus; test: In vivo galactitol inhibitory activity measured by its ability to inhibit galactitol accumulation in diaphragm at 6 mg/Kg/day; type: functional; method in brief: as §3
[23] = system: Rattus norvegicus; test: In vivo galactitol inhibitory activity measured by its ability to inhibit galactitol accumulation in lens at 10 mg/Kg/day; NS=Not significant (% Inhibition); type: functional; details: Lens of camera-type eye; method in brief: as §3
[24] = system: Rattus norvegicus; test: In vivo galactitol inhibitory activity measured by its ability to inhibit galactitol accumulation in sciatic nerve at 3 mg/Kg/day; NS=Not significant (% Inhibition); type: functional, organism-based; method in brief: as §2
[25] = system: Rattus norvegicus; test: In vivo galactitol inhibitory activity measured by its ability to inhibit galactitol accumulation in sciatic nerve at 10 mg/Kg/day; type: functional; method in brief: as §2
[26] = system: Rattus norvegicus; test: In vivo galactitol inhibitory activity measured by its ability to inhibit galactitol accumulation in diaphragm at 9 mg/Kg/day; type: functional; method in brief: as §3
[27] = system: Rattus norvegicus; test: In vivo galactitol inhibitory activity measured by its ability to inhibit galactitol accumulation in sciatic nerve at 6 mg/Kg/day; type: functional; method in brief: as §2
[28] = system: Rattus norvegicus; test: In vivo galactitol inhibitory activity measured by its ability to inhibit galactitol accumulation in sciatic nerve at 9 mg/Kg/day; type: functional; method in brief: as §2
[29] = system: Rattus norvegicus; test: In vivo galactitol inhibitory activity measured by its ability to inhibit galactitol accumulation in lens at 9 mg/Kg/day; NS=Not significant (% Inhibition); type: functional, organism-based; details: Lens of camera-type eye; method in brief: as §2
[30] = system: Rattus norvegicus; test: In vivo galactitol inhibitory activity measured by its ability to inhibit galactitol accumulation in lens at 3 mg/Kg/day; NS=Not significant (% Inhibition); type: functional, organism-based; details: Lens of camera-type eye; method in brief: as §3
[31] = system: Rattus norvegicus; test: In vivo galactitol inhibitory activity measured by its ability to inhibit galactitol accumulation in diaphragm at 97 mg/kg/day; type: functional; method in brief: as §3
[32] = system: Rattus norvegicus; test: In vivo galactitol inhibitory activity measured by its ability to inhibit galactitol accumulation in sciatic nerve at 97 mg/kg/day; type: functional; method in brief: as §2
[33] = system: Rattus norvegicus; test: In vivo galactitol inhibitory activity measured by its ability to inhibit galactitol accumulation in lens at 97 mg/Kg/day; NS=Not significant (% Inhibition); type: functional, organism-based; details: Lens of camera-type eye; method in brief: as §2

CCN1C(=O)c2ccc(Cl)cc2C12CC(=O)NC2=O (stereo not drawn)
inhibition [1]: 14% | inhibition [2]: inactive | Decrease [3]: <15% | inhibition [4]: 37% | inhibition [5]: inactive | inhibition [6]: inactive

CN1C(=O)c2ccc(Cl)cc2C12CC(=O)NC2=O (single isomer, unassigned; (-)) [listing 1 of 2 here]
inhibition in vivo at 6 mg/kg/day [7]: 24%

CN1C(=O)c2ccc(Cl)cc2C12CC(=O)NC2=O (single isomer, unassigned; (-)) [listing 2 of 2 here]
inhibition [8]: inactive | inhibition [9]: inactive | inhibition [1]: 0% | inhibition [4]: 33%

CCCN1C(=O)c2cc(Cl)c(Cl)cc2C12CC(=O)NC2=O (stereo not drawn)
inhibition [10]: inactive | Decrease [3]: <15% | inhibition [11]: inactive | inhibition [12]: inactive

Cc1oc(-c2ccccc2)nc1CCOc1ccc(CC2SC(=O)NC2=O)cc1 (stereo not drawn)
Decrease [13]: 52% | Decrease [14]: 40%

O=C1CC2(C(=O)N1)c1ccccc1C(=O)N2Cc1ccc(Cl)c(Cl)c1 (stereo not drawn)
inhibition [15]: inactive | inhibition [1]: 18% | Decrease [3]: 21% | inhibition [4]: 45% | inhibition in vivo at 109 mg/kg/day [16]: 33% | inhibition [17]: inactive

Cc1cccc2c1C(=O)N(C)C21CC(=O)NC1=O (stereo not drawn)
inhibition in vivo at 6 mg/kg/day [18]: 28% | inhibition in vivo at 10 mg/kg/day [19]: 69% | inhibition [20]: inactive | inhibition [1]: 11% | inhibition in vivo at 3 mg/kg/day [21]: 37% | inhibition in vivo at 6 mg/kg/day [22]: 57% | inhibition [4]: 59% | inhibition [5]: inactive | inhibition in vivo at 10 mg/kg/day [23]: 29% | inhibition [24]: inactive | Inhibition [25]: 50% | inhibition in vivo at 10 mg/kg/day ([25]; Rattus norvegicus, Sciatic nerve): 63%

CN1C(=O)c2cc(-c3ccccc3)ccc2C12CC(=O)NC2=O (stereo not drawn)
inhibition [8]: inactive | inhibition [1]: 37% | inhibition in vivo at 9 mg/kg/day [26]: 55% | inhibition in vivo at 6 mg/kg/day [27]: 27% | inhibition in vivo at 9 mg/kg/day [28]: 34% | Decrease [3]: <15% | inhibition in vivo at 3 mg/kg/day [21]: 29% | inhibition [29]: inactive | inhibition in vivo at 6 mg/kg/day [22]: 43% | inhibition [4]: 81% | inhibition [30]: inactive | inhibition [24]: inactive

O=C1CC2(C(=O)N1)c1cc(Cl)ccc1C(=O)N2Cc1ccc(Br)cc1F (stereo not drawn)
inhibition [1]: 13% | inhibition in vivo at 97 mg/kg/day [31]: 30% | Decrease [3]: <15% | inhibition [4]: 70% | inhibition in vivo at 97 mg/kg/day [32]: 24% | inhibition [33]: inactive
